In the library only some 2.4% were active in any assay of this set; here they are far more common.
697 NFkB inh: inhibitors of PMA/ionomycin-induced NF-kB reporter, 697 cells, primary screen, B-cell NF-kB inhibitor project, cell-based, luminescence, uHTS; 697 B-cell NF-kB luciferase reporter, 16 h; inhibition, % at 4 µM; 330,000 compounds, 0.33% hits; AID 435022, 2010; in the data active = inhibition above about 35%
MPTP inh: mitochondrial permeability transition pore inhibitors, primary screen, biochemical, isolated mouse mitochondria, absorbance | inhibition, % at 10 µM | 360,000 compounds, 1.4% hits | Ca2+ swelling absorbance, 30 min;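 active = inhibition of 50% or more, scaled per plate between neutral and stimulator controls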;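 also: 0% = DMSO wells given calcium and 100% = 1 mM EGTA wells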
Jurkat NFkB inh: inhibitors of induced NF-kB luciferase reporter, primary screen, TCR NF-kB activation inhibitor project, cell-based, luminescence, uHTS; Jurkat, PMA/ionomycin-induced NF-kB luciferase reporter; inhibition, % at 4 µM; 330,000 compounds, 0.53% hits; AID 435003, 2010; in the data active = inhibition above about 50%
NR2E3 ag-1: inhibitors of NR2E3-RetCOR corepressor binding, primary screen, NR2E3 agonist project, biochemical, TR-FRET, GST-NR2E3, biotin-RetCOR; Photoreceptor-specific nuclear receptor (Homo sapiens), Q9Y5X4; 320,000 compounds, 0.12% hits; inhibition of corepressor binding, % at 4.78 µM; 1536-well;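 active = percent inhibition above the cutoff of mean plus 3 SD of all tested compounds, set per screening campaign, cut at about 20% in these data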;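 also: 0% = DMSO wells and 100% = biotin wells as full block of FRET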
Target sequence (Q9Y5X4 whole entry, looked up): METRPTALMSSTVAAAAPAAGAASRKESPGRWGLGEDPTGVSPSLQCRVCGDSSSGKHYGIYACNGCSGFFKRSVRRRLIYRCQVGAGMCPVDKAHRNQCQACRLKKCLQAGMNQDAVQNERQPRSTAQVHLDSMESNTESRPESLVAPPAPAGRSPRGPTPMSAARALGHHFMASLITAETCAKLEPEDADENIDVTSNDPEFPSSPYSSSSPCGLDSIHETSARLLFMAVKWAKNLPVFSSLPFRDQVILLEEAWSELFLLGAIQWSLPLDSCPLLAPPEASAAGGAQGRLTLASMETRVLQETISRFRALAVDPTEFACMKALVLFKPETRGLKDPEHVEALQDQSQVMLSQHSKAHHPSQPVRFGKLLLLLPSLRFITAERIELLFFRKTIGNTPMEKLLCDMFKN
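System: GST-tagged NR2E3 plus biotinylated RetCOR corepressor; Amount: 1.35 nM GST-tagged NR2E3 final; Dosing: single nominal compound dose of 4.8 µM; Schedule: 5 h incubation at 4 °C; Technique: TR-FRET with europium anti-GST and streptavidin-D2, 340 nm excitation; Controls: biotin wells as high control, 0.6% DMSO wells as low control.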
NR2E3 ag-2: NR2E3 agonists in two-hybrid cells, primary screen, cell-based, luminescence, CHO-S, Gal4-NCOR/VP16-NR2E3. Photoreceptor-specific nuclear receptor (Homo sapiens), Q9Y5X4. luciferase. inhibition of corepressor binding, % at 3.98 µM. 360,000 compounds, 0.35% hits;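 active = inhibition above the mean of all tested compounds plus 3 SD, cut at about 70% in these data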;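 also: 0% = DMSO with NR2E3 transfected cells and 100% = cells lacking NR2E3 construct; higher means lower luciferase signal from less NR2E3 corepressor binding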
aDG glyco up: activators of alpha-DG glycosylation, primary screen, uHTS, Pro5-aDG cells, AlphaScreen; activation, % at 10 µM; AID 624168, 2012; alpha-DG glycosylation AlphaScreen (IIH6); 0% Pro5, 100% B10-LARGE cell signal; 360,000 compounds, 0.22% hits;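 active = activation of at least 8% versus controls, or a plate z-score of at least 8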;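 also: Pro5 are CHO cells carrying HIG-tagged alpha-DG that lacks glycosylation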
697 NFkB conf: PMA/ionomycin-induced NF-kB reporter inhibitors, 697 retest, confirmation, B-cell NF-kB inhibitor project, cell-based, luminescence, single concentration; 2,000 compounds, 35% hits; AID 449746, 2010; inhibition, % at 4 µM; 697 B-cell NF-kB luciferase, 16 h; shares compounds with 697 NFkB inh; in the data active = inhibition mostly above about 28%, no sharp cut-off; inactive = mostly below about 22%
* = called active by the depositor; i = inactive; . = no result given.

SMILES | 697 NFkB inh | MPTP inh | Jurkat NFkB inh | NR2E3 ag-1 | NR2E3 ag-2 | aDG glyco up | 697 NFkB conf
Cc1cc(OC(=O)c2ccccc2Cl)cc(=O)n1C | 39* | -2 | 10 | -1 | -8 | 0 | 47*
CCN(CC(=O)Nc1c(F)cccc1F)C(=O)c1cc([N+](=O)[O-])ccc1N1CCCCC1 | 35* | 0 | 5 | 0 | 14 | 0 | 44*
COc1cc2c3c([nH]c2cc1F)C(=O)NCC3 | 15 | -1 | 4 | 3 | 13 | 0 | .
Cc1ccc(C(=O)NC(=S)Nc2ccc(NC(=O)c3cccc(Cl)c3)cc2)cc1 | -305 | 15 | -26 | -3 | -14 | 0 | 13
O=C(CCN1C(=O)/C(=C/c2ccccc2F)SC1=S)NCCCN1CCOCC1 | -24 | 0 | -12 | 0 | 11 | 0 | .
O=C(Nc1ccccc1Cl)N1CCN(c2ccc3nnc(-c4ccc(F)cc4)n3n2)CC1 | 36* | -1 | 18 | 5 | -3 | 1 | 17
CCn1c(=O)c2cc(C(=O)NC(C)C)sc2c2ccccc21 | 37* | 1 | 4 | 0 | 20 | 0 | 28*
COC(=O)C1=C(NC(=O)C2CCCCC2)CCS1 | . | 0 | . | . | 4 | 0 | .
O=C(NCc1ccccc1)C1C(=O)Nc2ccccc2C(=O)N1c1ccc2c(c1)OCCO2 (stereo not given) | . | 0 | . | . | . | 0 | .
N#CCc1ccc(NC(=O)c2ccc(CN3CCc4ccccc4C3)cc2)cc1 | -5 | 0 | 49 | 1 | 8 | 0 | .
CCc1nc2ccc(C(=O)N3CCN(C(=O)c4ccco4)CC3)cn2c1N(CC)CCOC | . | 0 | . | . | 5 | 0 | .
Cc1ccccc1-c1cc2nc(-c3ccc([N+](=O)[O-])cc3)cc(=O)n2[nH]1 | 1 | 30 | 8 | 3 | 6 | 0 | .
Clc1ncccc1-c1nnn(-c2ccccc2)n1 | -148 | 0 | -138 | -2 | -127 | 0 | .
C=CCc1cccc(/C=N/NC(=O)C(=O)Nc2ccc(C)cc2)c1O | -5 | -1 | -14 | 6 | -23 | 0 | .
O=C(c1cccc(S(=O)(=O)N2CCc3ccccc32)c1)N1CCN(c2ccccn2)CC1 | i | 0 | -60 | -2 | 8 | 0 | i
O=C(/C=C/c1cccc([N+](=O)[O-])c1)N1CCN(c2ccccn2)CC1 | -6 | 1 | -4 | -1 | -3 | 0 | .
C(=C\c1nccc2c1[nH]c1ccccc12)/c1ccccc1 | -15 | 7 | -12 | 2 | -58 | 1 | .
Nc1ccc(SCc2nc3cccc4c3n2CCC4)cc1 | -16 | 0 | -2 | -1 | -46 | 0 | .
Cc1cc(C)c2nc(NC(=O)C3CSC4(C)CCC(=O)N34)sc2c1 (stereo not given) | 47* | -1 | -7 | -2 | -11 | 0 | 45*
CCCC1CC(CSC(=N)N)OC1=O (stereo not given) | 2 | -5 | 3 | 5 | -3 | 0 | .
COc1ccc(OC)c(S(=O)(=O)Nc2ccc(-c3ccc4nnc(C)n4n3)cc2)c1 | 50* | -1 | 9 | 1 | 25 | 0 | 39*
COCCNc1nc(NCc2ccccc2OC)c2sccc2n1 | . | 1 | . | . | 15 | 2 | .
C[C@@H]1CN([C@H](C)CO)C(=O)CCCn2nncc2CO[C@H]1CN(C)S(=O)(=O)c1ccc2c(c1)OCCCO2 | . | -1 | . | . | -11 | 0 | .
Cc1ccc2nc(NC(=O)CSCC(=O)OCC(=O)c3ccc(Br)cc3)sc2c1 | 64* | 2 | 41 | 1 | -6 | 0 | 54*
Oc1ccccc1C=Nc1ccccc1-c1nc2ccccc2[nH]1 | -268 | 11 | -40 | 4 | -62 | 0 | -81
SMILES | 697 NFkB inh | MPTP inh | Jurkat NFkB inh | NR2E3 ag-1 | NR2E3 ag-2 | aDG glyco up | 697 NFkB conf
N=c1ccn2c(n1)O[C@H]1[C@H](O)[C@@H](CO)O[C@H]12 | 52* | 1 | 38 | . | 9 | 0 | 45*
Cc1ccc(NC(=O)CCNC(=O)c2ccccc2Cl)cc1S(=O)(=O)N1CCCCCC1 | -6 | -1 | -6 | 0 | 5 | 0 | .
COc1ccccc1N1CCN(C(=O)C2CCN(S(=O)(=O)c3ccc4c(c3)CC(C)N4C(=O)C3CC3)CC2)CC1 (stereo not given) | -16 | 0 | 2 | -1 | 11 | 0 | .
CCOC(=O)[C@H]1[C@H]2COc3ccccc3[C@@H]2N2C(=O)c3ccc(C)cc3NC(=O)[C@@]12C | 36* | -2 | 11 | -2 | 25 | 0 | 18
Cc1ccc(NC(=S)N(CCCN2CCC(C)CC2)Cc2ccco2)cc1C | 11 | 1 | 0 | 0 | -8 | 1 | .
CCOc1ccc2[nH]c3c(N4CCN(C(=O)c5ccco5)CC4)ncnc3c2c1 | 31 | -1 | -12 | -1 | -14 | 0 | .
CCSC1=C(C#N)C(c2ccc(Cl)cc2)C2=C(CCCC2=O)N1 (stereo not given) | 35* | 5 | 4 | -1 | -5 | 1 | 13
C/C(=N\NC(=S)NCc1ccccc1)c1cccc(Br)c1 | 1 | 1 | 1 | 4 | 25 | 1 | .
COc1cc(NC(=O)c2cc3c(C)nc4ccccc4c3o2)cc(OC)c1OC | 37* | -2 | 13 | 1 | 17 | 0 | 44*
S=C(NCc1ccccn1)Nc1cccc(Cl)c1 | -34 | 0 | -22 | 3 | -2 | 1 | .
CN(C(=O)c1ccc(NC(=O)Cc2cccc(NC(=O)C3CCN(C(=O)c4ccccc4)CC3)c2)cc1)C1CCCC1 | -11 | 0 | -14 | 3 | -23 | 1 | .
Cc1ccc[n+](C2C(c3ccc([N+](=O)[O-])cc3)C(C#N)=C([S-])NC2(O)C2CC2)c1 (stereo not given) | -9 | 0 | -18 | 3 | 15 | 0 | .
CCn1c(SC)nnc1C1CCCN(CC(=O)Nc2ccccc2N2CCOCC2)C1 (stereo not given) | -1 | -2 | -16 | 0 | -9 | 0 | .
COC(=O)c1sccc1NC(=O)Nc1ccc(C)c(C)c1 | -159 | -1 | -4 | . | -117 | 0 | .
CC(C)n1cc(/C=N/Nc2ccc(C(=O)O)cc2)c2ccccc21 | -305 | 0 | 7 | -2 | -15 | 0 | -10
COc1ccc(-c2noc(CCCC(=O)Nc3ccc(C(N)=O)cc3)n2)cc1 | 78* | 1 | 10 | 2 | 23 | 0 | 45*

Screens from PubChem BioAssay.
